Experiment [1] is described as follows: Inhibition of Staphylococcus aureus tyrosyl-tRNA synthetase. In outline:
(§1)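 Tritiated tyrosine aminoacylation at 37°C. Mix (final): 100 mM Tris/Cl pH 7.9, 50 mM KCl, 16 mM MgCl2, 5 mM ATP, 3 mM DTT, 4 mg/ml E. coli MRE600 tRNA, 10 µM L-tyrosine including 0.3 µM L-[ring-3,5-3H]tyrosine. TyrRS (0.2 nM) preincubated 10 min at room temperature with a range of inhibitor concentrations. TCA precipitation onto filters, scintillation counting. Linear rates, under 50% tRNA acylation; IC50 at half activity.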

The next experiment relates to Pseudomonas aeruginosa. The experiment in a line: Antimicrobial activity against Pseudomonas aeruginosa ATCC 9027 by MTT assay. The experiment is classed as functional. In outline: (§2)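 Broth microdilution in LB medium with MTT read-out. Compound stock 1000 µg/ml in DMSO, diluted serially with sterile medium (50% v/v DMSO in PBS). Inoculum about 10^5 cfu/mL, incubated at 37°C. Then 3 mg/mL MTT in PBS added, 4-5 h at room temperature. Dye extracted with 10% SDS containing 5% isopropanol and HCl for 8-10 h. Absorbance at 570 nm gives MIC50.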

The test system of the next experiment is Escherichia coli. Nature of the experiment: Antimicrobial activity against Escherichia coli ATCC 8739 by MTT assay. The experiment is classed as functional. In outline: as §2
Background: Formazan colour is commonly taken as a measure of viable cells.

Experiment [2] in a line: Inhibition of Staphylococcus aureus tyrosyl-tRNA synthetase expressed in Escherichia coli assessed as reduction in tRNA aminoacylation pre-incubated for 10 mins before addition of Escherichia coli MRE600 tRNA and L-tyrosine. Summed up:
as §1

In another experiment the test system is Staphylococcus aureus. Nature of the experiment: Antimicrobial activity against Staphylococcus aureus ATCC 6538 by MTT assay. The experiment is classed as functional. Summed up: as §2

≈ marks a conversion by molar mass, not a printed value.

For orientation: IC50 means the concentration that gives 50% inhibition. The term MIC50 denotes an inhibitory concentration at the 50% level, which refers to growth in some studies and to a panel of isolates in others. A low value points to greater potency.

With `N[C@@H](Cc1ccc(O)cc1)C(=O)N[C@H](C(=O)O)[C@H]1[C@H](O)[C@]2(O)CO[C@@H]([C@@H]2O)N1O`, the IC50 in experiment [1] is less than 0.001 µM.

For `CC1(C)O[C@@H]2[C@H](O1)[C@@H](COC(=O)Cc1ccccc1F)O[C@H]2n1cnc2c(N)ncnc21`, the MIC50 against Pseudomonas aeruginosa was 25.5 µg/mL (≈ 57.5 µM); against Escherichia coli it was 25.7 µg/mL (≈ 58 µM); with Staphylococcus aureus, greater than 100 µg/mL. Also, the IC50 in experiment [2] amounted to 44 µM.

On to `CC1(C)O[C@@H]2[C@H](O1)[C@@H](COC(=O)Cc1ccc(Cl)cc1)O[C@H]2n1cnc2c(N)ncnc21`, for which the MIC50 against Pseudomonas aeruginosa is 30.6 µg/mL (≈ 66.5 µM); with Escherichia coli it was 15.2 µg/mL (≈ 33.1 µM); against Staphylococcus aureus, 7.2 µg/mL (≈ 15.7 µM). For the same compound, the IC50 in experiment [2] was found to be 8.4 µM.

As for `CC1(C)O[C@@H]2[C@H](O1)[C@@H](COC(=O)Cc1ccccc1O)O[C@H]2n1cnc2c(N)ncnc21`, the MIC50 was 23 µg/mL (≈ 52.1 µM) against Pseudomonas aeruginosa, 37.2 µg/mL (≈ 84.3 µM) against Escherichia coli and greater than 100 µg/mL with Staphylococcus aureus. For the same compound, in experiment [2], the IC50 is 55 µM.

On to `Nc1ncnc2c1ncn2[C@@H]1O[C@H](COC(=O)Cc2cccc(Br)c2)[C@@H](O)[C@H]1O`, for which the MIC50 in the experiment with Pseudomonas aeruginosa is 27.4 µg/mL (≈ 59 µM); in the experiment with Escherichia coli it was 38.1 µg/mL (≈ 82.1 µM); with Staphylococcus aureus, greater than 100 µg/mL. The IC50 in experiment [2] is 3.3 µM.
